Assay results: ChEMBL document CHEMBL1132117, “Novel potential agents for human cytomegalovirus infection: synthesis and antiviral activity evaluation of benzothiadiazine dioxide acyclonucleosides” (J Med Chem, 1999)
≈ marks a conversion by molar mass, not a printed value.

Experiments:
[1] = test system: Human immunodeficiency virus 1; test: Concentration of the required to protect CEM cells of Human T-lymphocyte against Cytopathogenicity of HIV-1(III-B) by 50%; format: functional, organism-based; conditions: Human immunodeficiency virus 1, CCRF-CEM
In short: (§1)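 CEM cells at 4 × 10⁵ cells/mL infected with HIV-1 (IIIB) or HIV-2 (ROD) at ~100 CCID₅₀/mL, then mixed with serial compound dilutions. Giant cell formation scored microscopically after 4 days. Triplicate assays.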

[2] = test system: Human immunodeficiency virus 2; test: Concentration of the required to protect CEM cells of Human T-lymphocyte against Cytopathogenicity of HIV-2 by 50%; format: functional, organism-based; conditions: Human immunodeficiency virus 2, CCRF-CEM; in short: as §1
CCRF-CEM = test: The concentration required to reduce 50% cell viability on CEM cells of Human T-lymphocyte; format: functional
In short: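 Uninfected CEM cells exposed to compound dilutions. Triplicate assays.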

HEL [3] = test: The concentration required to reduce cell growth by 50% was measured on Human Embryonic Lung (HEL) cells; format: functional
In short: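 HEL fibroblasts seeded at 5 × 10³ cells/well and grown 24 h, then given compound dilutions in duplicate. Cells counted with a Coulter counter after 3 days at 37 °C in 5% CO₂.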

HEL [4] = test: The minimum cytotoxic concentration was measured on Human Embryonic Lung (HEL) cells; format: functional
In short: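 Minimum toxic concentration is the lowest concentration giving a microscopically detectable change in morphology of normal HEL cells. Duplicate assays.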

Human betaherpesvirus 5 [5] = test: The concentration required to reduce virus plaque formation by 50% was measured on AD-169 strains of human cytomegalovirus; format: functional, organism-based
Human betaherpesvirus 5 [6] = test: The concentration required to reduce virus plaque formation by 50% was measured on Davis strains of human cytomegalovirus; format: functional, organism-based
Human alphaherpesvirus 3 [7] = test: The concentration required to reduce virus plaque formation by 50% was measured on 07/1 strain of VZV expressing viral thymidine kinase(TK-); format: functional, organism-based
Human alphaherpesvirus 3 [8] = test: The concentration required to reduce virus plaque formation by 50% was measured on OKA strain of VZV expressing viral thymidine kinase(TK+); format: functional, organism-based
Human alphaherpesvirus 3 [9] = test: The concentration required to reduce virus plaque formation by 50% was measured on YS strain of VZV expressing viral thymidine kinase(TK+); format: functional, organism-based
Human alphaherpesvirus 3 [10] = test: The concentration required to reduce virus plaque formation by 50% was measured on YS/Rstrain of VZV expressing viral thymidine kinase(TK-); format: functional, organism-based

## O=C1c2ccccc2NS(=O)(=O)N1COCCO
[1]
  EC50: > 40 µg/mL
[2]
  EC50: > 40 µg/mL
CCRF-CEM
  CC50: > 200 µg/mL
HEL [3]
  CC50: 160 µg/mL (≈ 588 µM)
HEL [4]
  MCC: > 50 µg/mL
Human betaherpesvirus 5 [5]
  IC50: > 50 µg/mL
Human betaherpesvirus 5 [6]
  IC50: > 50 µg/mL
Human alphaherpesvirus 3 [7]
  IC50: > 50 µg/mL
Human alphaherpesvirus 3 [8]
  IC50: > 50 µg/mL
Human alphaherpesvirus 3 [9]
  IC50: > 50 µg/mL
Human alphaherpesvirus 3 [10]
  IC50: > 50 µg/mL

## O=C1c2ccccc2NS(=O)(=O)N1Cc1ccccc1
[1]
  EC50: > 200 µg/mL
[2]
  EC50: > 200 µg/mL
CCRF-CEM
  CC50: > 200 µg/mL
HEL [3]
  CC50: > 50 µg/mL
HEL [4]
  MCC: 50 µg/mL
Human betaherpesvirus 5 [5]
  IC50: > 20 µg/mL
Human betaherpesvirus 5 [6]
  IC50: > 20 µg/mL
Human alphaherpesvirus 3 [7]
  IC50: 48 µg/mL (≈ 166 µM)
Human alphaherpesvirus 3 [8]
  IC50: > 50 µg/mL
Human alphaherpesvirus 3 [9]
  IC50: > 50 µg/mL
Human alphaherpesvirus 3 [10]
  IC50: > 50 µg/mL

## CC(=O)OCCOCN1c2ccccc2C(=O)NS1(=O)=O
[1]
  EC50: > 200 µg/mL
[2]
  EC50: > 200 µg/mL
CCRF-CEM
  CC50: > 200 µg/mL
HEL [3]
  CC50: > 200 µg/mL
HEL [4]
  MCC: > 50 µg/mL
Human betaherpesvirus 5 [5]
  IC50: > 50 µg/mL
Human betaherpesvirus 5 [6]
  IC50: > 50 µg/mL
Human alphaherpesvirus 3 [7]
  IC50: > 50 µg/mL
Human alphaherpesvirus 3 [8]
  IC50: > 50 µg/mL
Human alphaherpesvirus 3 [9]
  IC50: > 50 µg/mL
Human alphaherpesvirus 3 [10]
  IC50: > 50 µg/mL

## CC(=O)OCCOCN1C(=O)c2ccccc2NS1(=O)=O
[1]
  EC50: > 200 µg/mL
[2]
  EC50: > 200 µg/mL
CCRF-CEM
  CC50: > 200 µg/mL
HEL [3]
  CC50: > 200 µg/mL
HEL [4]
  MCC: > 50 µg/mL
Human betaherpesvirus 5 [5]
  IC50: > 50 µg/mL
Human betaherpesvirus 5 [6]
  IC50: > 50 µg/mL
Human alphaherpesvirus 3 [7]
  IC50: > 50 µg/mL
Human alphaherpesvirus 3 [8]
  IC50: > 50 µg/mL
Human alphaherpesvirus 3 [9]
  IC50: > 50 µg/mL
Human alphaherpesvirus 3 [10]
  IC50: > 50 µg/mL

## O=C1NS(=O)(=O)N(COCc2ccccc2)c2ccccc21
[1]
  EC50: > 40 µg/mL
[2]
  EC50: > 40 µg/mL
CCRF-CEM
  CC50: > 200 µg/mL
HEL [3]
  CC50: > 50 µg/mL
HEL [4]
  MCC: > 50 µg/mL
Human betaherpesvirus 5 [5]
  IC50: > 50 µg/mL
Human betaherpesvirus 5 [6]
  IC50: > 50 µg/mL
Human alphaherpesvirus 3 [7]
  IC50: > 50 µg/mL
Human alphaherpesvirus 3 [8]
  IC50: > 50 µg/mL
Human alphaherpesvirus 3 [9]
  IC50: > 50 µg/mL
Human alphaherpesvirus 3 [10]
  IC50: > 50 µg/mL

## CC(=O)OCCOCN1c2ccccc2C(=O)N(Cc2ccccc2)S1(=O)=O
[1]
  EC50: > 40 µg/mL
[2]
  EC50: > 40 µg/mL
CCRF-CEM
  CC50: 103 µg/mL (≈ 255 µM)
HEL [3]
  CC50: 100 µg/mL (≈ 247 µM)
HEL [4]
  MCC: 50 µg/mL
Human betaherpesvirus 5 [5]
  IC50: > 20 µg/mL
Human betaherpesvirus 5 [6]
  IC50: > 50 µg/mL
Human alphaherpesvirus 3 [7]
  IC50: 44 µg/mL (≈ 109 µM)
Human alphaherpesvirus 3 [8]
  IC50: 42 µg/mL (≈ 104 µM)
Human alphaherpesvirus 3 [9]
  IC50: > 50 µg/mL
Human alphaherpesvirus 3 [10]
  IC50: > 20 µg/mL

## O=C(OCCOCN1c2ccccc2C(=O)N(Cc2ccccc2)S1(=O)=O)c1ccccc1
[1]
  EC50: > 40 µg/mL
[2]
  EC50: > 40 µg/mL
CCRF-CEM
  CC50: 100 µg/mL (≈ 214 µM)
HEL [3]
  CC50: 17 µg/mL (≈ 36.4 µM)
HEL [4]
  MCC: 50 µg/mL
Human betaherpesvirus 5 [5]
  IC50: 13 µg/mL (≈ 27.9 µM)
Human betaherpesvirus 5 [6]
  IC50: > 20 µg/mL
Human alphaherpesvirus 3 [7]
  IC50: > 20 µg/mL
Human alphaherpesvirus 3 [8]
  IC50: > 20 µg/mL
Human alphaherpesvirus 3 [9]
  IC50: > 20 µg/mL
Human alphaherpesvirus 3 [10]
  IC50: 12 µg/mL (≈ 25.7 µM)

## O=C1c2ccccc2N(COCCO)S(=O)(=O)N1Cc1ccccc1
[1]
  EC50: > 40 µg/mL
[2]
  EC50: > 40 µg/mL
CCRF-CEM
  CC50: 89 µg/mL (≈ 246 µM)
HEL [3]
  CC50: 125 µg/mL (≈ 345 µM)
HEL [4]
  MCC: > 50 µg/mL
Human betaherpesvirus 5 [5]
  IC50: > 20 µg/mL
Human betaherpesvirus 5 [6]
  IC50: > 50 µg/mL
Human alphaherpesvirus 3 [7]
  IC50: 55 µg/mL (≈ 152 µM)
Human alphaherpesvirus 3 [8]
  IC50: 43 µg/mL (≈ 119 µM)
Human alphaherpesvirus 3 [9]
  IC50: > 50 µg/mL
Human alphaherpesvirus 3 [10]
  IC50: > 20 µg/mL

## O=C1NS(=O)(=O)N(COCCO)c2ccccc21
[1]
  EC50: > 40 µg/mL
[2]
  EC50: > 40 µg/mL
CCRF-CEM
  CC50: 15 µg/mL (≈ 55.1 µM)
HEL [3]
  CC50: 112 µg/mL (≈ 411 µM)
HEL [4]
  MCC: > 50 µg/mL
Human betaherpesvirus 5 [5]
  IC50: > 50 µg/mL
Human betaherpesvirus 5 [6]
  IC50: > 50 µg/mL
Human alphaherpesvirus 3 [7]
  IC50: > 50 µg/mL
Human alphaherpesvirus 3 [8]
  IC50: > 50 µg/mL
Human alphaherpesvirus 3 [9]
  IC50: > 50 µg/mL
Human alphaherpesvirus 3 [10]
  IC50: > 50 µg/mL

## CCCOCN1c2ccccc2C(=O)NS1(=O)=O
[1]
  EC50: > 40 µg/mL
[2]
  EC50: > 40 µg/mL
CCRF-CEM
  CC50: > 200 µg/mL
HEL [3]
  CC50: > 50 µg/mL
HEL [4]
  MCC: > 50 µg/mL
Human betaherpesvirus 5 [5]
  IC50: > 50 µg/mL
Human betaherpesvirus 5 [6]
  IC50: > 50 µg/mL
Human alphaherpesvirus 3 [7]
  IC50: > 50 µg/mL
Human alphaherpesvirus 3 [8]
  IC50: > 50 µg/mL
Human alphaherpesvirus 3 [9]
  IC50: > 50 µg/mL
Human alphaherpesvirus 3 [10]
  IC50: > 50 µg/mL

## C#CCOCN1c2ccccc2C(=O)N(Cc2ccccc2)S1(=O)=O
[1]
  EC50: > 8 µg/mL
[2]
  EC50: > 8 µg/mL
CCRF-CEM
  CC50: 23 µg/mL (≈ 64.5 µM)
HEL [3]
  CC50: > 50 µg/mL
HEL [4]
  MCC: 50 µg/mL
Human betaherpesvirus 5 [5]
  IC50: 12 µg/mL (≈ 33.7 µM)
Human betaherpesvirus 5 [6]
  IC50: 12 µg/mL (≈ 33.7 µM)
Human alphaherpesvirus 3 [7]
  IC50: 11 µg/mL (≈ 30.9 µM)
Human alphaherpesvirus 3 [8]
  IC50: 21 µg/mL (≈ 58.9 µM)
Human alphaherpesvirus 3 [9]
  IC50: 24 µg/mL (≈ 67.3 µM)
Human alphaherpesvirus 3 [10]
  IC50: 13 µg/mL (≈ 36.5 µM)

## O=C1c2ccccc2N(Cc2ccccc2)S(=O)(=O)N1COCc1ccccc1
[1]
  EC50: 15 µg/mL (≈ 36.7 µM)
[2]
  EC50: 20 µg/mL (≈ 49 µM)
CCRF-CEM
  CC50: 100 µg/mL (≈ 245 µM)
HEL [3]
  CC50: > 40 µg/mL
HEL [4]
  MCC: 20 µg/mL
Human betaherpesvirus 5 [5]
  IC50: 3.5 µg/mL (≈ 8.57 µM)
Human betaherpesvirus 5 [6]
  IC50: 3.7 µg/mL (≈ 9.06 µM)
Human alphaherpesvirus 3 [7]
  IC50: > 5 µg/mL
Human alphaherpesvirus 3 [8]
  IC50: > 5 µg/mL
Human alphaherpesvirus 3 [9]
  IC50: > 5 µg/mL
Human alphaherpesvirus 3 [10]
  IC50: 3 µg/mL (≈ 7.34 µM)

## O=C1c2ccccc2N(COCc2ccccc2)S(=O)(=O)N1Cc1ccccc1
[1]
  EC50: > 8 µg/mL
[2]
  EC50: > 8 µg/mL
CCRF-CEM
  CC50: 25 µg/mL (≈ 61.2 µM)
HEL [3]
  CC50: > 50 µg/mL
HEL [4]
  MCC: > 50 µg/mL
Human betaherpesvirus 5 [5]
  IC50: 8 µg/mL (≈ 19.6 µM)
Human betaherpesvirus 5 [6]
  IC50: 11 µg/mL (≈ 26.9 µM)
Human alphaherpesvirus 3 [7]
  IC50: > 5 µg/mL
Human alphaherpesvirus 3 [8]
  IC50: 20 µg/mL (≈ 49 µM)
Human alphaherpesvirus 3 [9]
  IC50: 20 µg/mL (≈ 49 µM)
Human alphaherpesvirus 3 [10]
  IC50: > 5 µg/mL

## Nc1nc2c(ncn2COCCO)c(=O)[nH]1 [ACYCLOVIR]
HEL [3]
  CC50: > 200 µg/mL
HEL [4]
  MCC: > 50 µg/mL

## Nc1nc2c(ncn2COC(CO)CO)c(=O)[nH]1 [GANCICLOVIR]
HEL [3]
  CC50: > 50 µg/mL
HEL [4]
  MCC: > 50 µg/mL
Human betaherpesvirus 5 [5]
  IC50: 1.2 µg/mL (≈ 4.7 µM)
Human betaherpesvirus 5 [6]
  IC50: 1.9 µg/mL (≈ 7.44 µM)
